Results on 7 molecules are retold here after ChEMBL document CHEMBL1123658, “1-(2-pyridinyl)piperazine derivatives with antianaphylactic, antibronchospastic, and mast cell stabilizing activities” (J Med Chem, 1987).

For series [1], the system named is Cavia porcellus. The experiment in a line: Antibronchospatic activity determined by histamine stimulated bronchospasm inhibition in guinea pigs after(i.v.) administration. Type of series: functional, Bronchiole. Summed up: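 Guinea pigs, Konzett–Rössler preparation. Bronchospasm was induced with histamine. Compound was given iv (1 mL/kg) 1 min before the agonist, dissolved in saline or saline with slight excess HCl or CH3SO3H (pH 3.5–4). Three doses were tested in duplicate, chosen to give 20–90% inhibition. ID75 was read graphically from log dose–response curves.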

For series [2], the system named is Rattus norvegicus. Description: Rat PCA Test(50% inhibition of spot areas)in the female albino rats after ip administration in 10% aqueous acacia gum. Type of series: functional. The conditions noted are these: read-out: ID50 (the source's name). The method, boiled down: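 Antiserum came from female rats given 1% egg albumin in 0.9% NaCl intramuscularly plus Haemophilus pertussis vaccine (2 × 10^10 organisms) intraperitoneally, and was collected 12 days later. Recipient rats (200-250 g) got it intradermally at a ventral site. After 24 h, groups of 10 received vehicle or compound ip. At 30 min they were challenged iv with 0.3% egg albumin plus 1% Evans blue. Blued skin areas were measured 30 min later.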

Series [3] can be described thus: In vivo toxic effect was determined in mouse after intraperitoneal administration with 10% aqueous acacia gum; value ranges from 0.63-1.05. Type of series: toxicity, organism-based. The conditions noted are these: ip. Summed up: (§1)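 Female albino mice (20-30 g), 10 animals per dose, dosed intraperitoneally with compound in solution or suspension; compounds tested as salts unless noted. Mortality was recorded over 7 days.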

In series [4] the test system is Rattus norvegicus. Description: Rat PCA Test(50% inhibition of spot areas)in the female albino rats after (ip) administration in 10% aqueous acacia gum; value ranges from 328-1350. Type of series: functional. To be noted: read-out: ID50 (the source's name). The method, boiled down: (§2)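 Female albino rats (200–250 g) received intradermal ventral injections of rat anti-egg-albumin antiserum; donors were raised with egg albumin im plus H. pertussis ip, and serum was taken at 12 days. 24 h later, compound was given ip in 10% acacia gum (10 mL/kg), 10 rats/group. Challenge 30 min later was iv 0.3% egg albumin plus 1% Evans blue. Blued areas were measured 30 min after challenge.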

Series [5] in a line: In vivo toxic effect was determined in mouse after intraperitoneal administration with 10% aqueous acacia gum; value ranges from 3.67-6.20. To be noted: ip. Type of series: toxicity, organism-based. The method, boiled down: as §1
In series [6] the test system is Rattus norvegicus. The experiment in a line: Inhibition of mast cell degranulation was assessed in female albino rats at a dose of 61 umol/kg iv. Type of series: functional.
A short description of series [7]: In vivo toxic effect was determined in mouse after intraperitoneal administration with 10% aqueous acacia gum; value ranges from 0.96-10.62. The class given is toxicity, organism-based. The conditions noted are these: ip. Summed up:
as §1

A short description of series [8]: In vivo toxic effect was determined in mouse after oral administration with 10% aqueous acacia gum; value ranges from 1.79-2.41. The class given is toxicity, organism-based. The method, boiled down: (§3)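 Female albino mice, 20-30 g. Compound given orally as solution or suspension in 10% aqueous acacia gum, 10 animals per dose. Deaths recorded over 7 days.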
For series [9], the system named is Rattus norvegicus. Description: Rat PCA Test(50% inhibition of spot areas)in the female albino rats after (ip) administration in 10% aqueous acacia gum. The class given is functional. The conditions noted are these: read-out: ID50 (the source's name). Summed up:
as §2

Series [10] is described as follows: In vivo toxic effect was determined in mouse after intraperitoneal administration with 10% aqueous acacia gum; value ranges from 1.41-3.07. The class given is toxicity, organism-based. The conditions noted are these: ip. Summed up: as §1
Series [11] can be described thus: In vivo toxic effect was determined in mouse after oral administration with 10% aqueous acacia gum; value ranges from 3.02-4.51. Type of series: toxicity, organism-based. The method, boiled down: as §3
The test system of series [12] is Rattus norvegicus. Description: Rat PCA Test(50% inhibition of spot areas)in the female albino rats after (ip) administration in 10% aqueous acacia gum; value ranges from 22-195. Type of series: functional. The conditions noted are these: read-out: ID50 (the source's name). The method, boiled down: as §2
Series [13] concerns Rattus norvegicus. Description: Rat PCA Test(50% inhibition of spot areas)in the female albino rats after oral administration in 10% aqueous acacia gum. Type of series: functional. The conditions noted are these: read-out: ID50 (the source's name). Summed up: (§4)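 Female rats (200-250 g) were passively sensitized by ventral intradermal anti-egg-albumin antiserum. This was raised in rats by intramuscular 1% egg albumin plus ip H. pertussis vaccine, with serum taken at 12 days. After 24 h, groups of 10 were dosed orally with compound or vehicle (10 mL/kg). At 60 min, iv challenge used 0.3% egg albumin with 1% Evans blue. Blued areas were measured after 30 min.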

Series [14] can be described thus: In vivo toxic effect was determined in mouse after intraperitoneal administration with 10% aqueous acacia gum; value ranges from 0.72-1.40. The class given is toxicity, organism-based. To be noted: ip. The method, boiled down:
as §1

A short description of series [15]: In vivo toxic effect was determined in mouse after oral administration with 10% aqueous acacia gum; value ranges from 1.35-1.88. Type of series: toxicity, organism-based. Summed up:
as §3

The test system of series [16] is Rattus norvegicus. The experiment in a line: Inhibition of mast cell degranulation was assessed in female albino rats at a dose of 28 umol/kg iv. The class given is functional.
Series [17] relates to Rattus norvegicus. The experiment in a line: Rat PCA Test(50% inhibition of spot areas)in the female albino rats after oral administration in 10% aqueous acacia gum; value ranges from 30-108. Type of series: functional. The conditions noted are these: read-out: ID50 (the source's name). Summed up: as §4
Series [18] deals with Rattus norvegicus. The experiment in a line: Rat PCA Test(50% inhibition of spot areas)in the female albino rats after (ip) administration in 10% aqueous acacia gum; value ranges from 141-206. Type of series: functional. To be noted: read-out: ID50 (the source's name). The method, boiled down:
as §2

Series [19] can be described thus: In vivo toxicity in mouse after oral administration with 10% aqueous acacia gum. Type of series: organism-based. Summed up:
as §3

In series [20] the test system is Mus musculus. Description: In vivo toxic effect was determined in mouse after intraperitoneal administration with 10% aqueous acacia gum; NA means poorly absorbed. Type of series: toxicity, organism-based. The conditions noted are these: ip. The method, boiled down:
as §1

For series [21], the system named is Rattus norvegicus. The experiment in a line: Rat PCA Test(50% inhibition of spot areas)in the female albino rats after oral administration in 10% aqueous acacia gum; value ranges from 80-130. The class given is functional. The conditions noted are these: read-out: ID50 (the source's name). The method, boiled down: as §4
A short description of series [22]: In vivo toxic effect was determined in mouse after intraperitoneal administration with 10% aqueous acacia gum; value ranges from 2.17-4.89. To be noted: ip. The class given is toxicity, organism-based. The method, boiled down:
as §1

Series [23] in a line: In vivo toxic effect was determined in mouse after oral administration with 10% aqueous acacia gum; value ranges from 5.08-7.62. The class given is toxicity, organism-based. The method, boiled down:
as §3

In series [1], `Cc1c(C)c(C(=O)NCCN2CCN(c3ccccn3)CC2)c(C)c(C)c1N` yielded an ID75 of 8.39 µM/kg. Besides, in series [2], the ED50 was > 236 µmol/kg. The same molecule gave an LD50 in series [3] of 710 µmol/kg.
The molecule `CCOC(=O)CCN1CCN(c2ccccn2)CC1.Cl.Cl` came in with an ID75 in [1] of 7.03 µM/kg. The ED50 in [4] was determined as 665 µmol/kg. This molecule also had an LD50 in [5] of 5080 µmol/kg.
With `Nc1ccccc1NC(=O)CCN1CCN(c2ccccn2)CC1`, the inhibition in vivo at 61 µmol/kg in series [6] was found to be 26%. Moreover, the results for the LD50 in series [7] and in series [8] were 3200 µmol/kg and 2080 µmol/kg, respectively.
In series [1], `Cl.Cl.O=C(CCN1CCN(c2ccccn2)CC1)Nc1ccccc1[N+](=O)[O-]` gave an ID75 of 0.58 µM/kg. Besides, the ED50 in [9] is > 230 µmol/kg. For the same molecule, the LD50 in series [10] was found to be 2080 µmol/kg; in series [11], 3700 µmol/kg.
In the case of `Cc1ccccc1NC(=O)CCN1CCN(c2ccccn2)CC1`, in series [1], the ID75 worked out at 0.47 µM/kg. For the same molecule, the values for the ED50 in series [12] and in [13] were 65 µmol/kg and > 96 µmol/kg, respectively. Besides, the results for the median lethal dose (LD50) in series [14] and in series [15] were 1010 µmol/kg and 1580 µmol/kg, respectively.
For `CSc1ccc(NC(=O)CCN2CCN(c3ccccn3)CC2)cc1`, the inhibition in vivo at 28 µmol/kg in [16] stood at 50%. Also, the ID75 in series [1] stood at 0.17 µM/kg. Besides, the ED50 in series [17] stood at 57 µmol/kg; in series [18], 171 µmol/kg. The values for the LD50 in [19] and in [20] were > 8400 µmol/kg and “Not Active”, respectively.
For the molecule `CC(O)c1ccc(NC(=O)CCN2CCN(c3ccccn3)CC2)cc1` (centres undefined), the inhibition in vivo at 28 µmol/kg in series [16] came to 22%. Moreover, in series [1], the ID75 amounted to 0.48 µM/kg. Further, the ED50 in [21] came out at 103 µmol/kg. Moreover, the LD50 in series [22] is 3250 µmol/kg; in [23] it was 5970 µmol/kg.

A word on the LD50: it is the dose at which mortality reaches 50%. The low end stands for a more toxic substance, the high end for a less toxic substance. Broadly, the inhibition in vivo is the relative decrease from the control value, in per cent. A low value points to little suppression.
